High-throughput results deposited in PubChem by several laboratories.
PERK inh: block of dimerizer-induced PERK translation repression, primary screen, PERK inhibitor project, CHO PERK-DD cells, SEAP luminescence, HTS. Eukaryotic translation initiation factor 2-alpha kinase 3 (Homo sapiens), Q9NZJ5. CHO PERK-DD fusion, SEAP luminescence translation reporter. inhibition, % at 5.6 µM. hit rate 0.17% among 220,000. AID 1416, 2008;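 active means inhibition above the mean inhibition of all tested compounds plus 3 SD, set separately per screening campaign, cut at about 2.9% in these data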;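 further: PERK kinase domain activated by AP20187 dimerizer at 100 nM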
Hsp70 activator: Hsp70 transcriptional activators, primary screen, cell-based, HeLa, Hsp70 promoter luciferase, luminescence, 10 µM | HeLa Hsp70 promoter luciferase reporter; scaled: vehicle 0, proteasome-inhibitor control 100% | activation, % at 10 µM | hit rate 0.04% among 200,000 | AID 1203, 2008;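 active means activation above the mean across all tested compounds plus 3 SD, cutoff set per campaign, cut at about 5.5% in these data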
HSF1 inh: HSF1 inhibitors in luciferase reporter cells, primary screen, cell-based, NIH3T3, luminescence. hit rate 0.77% among 300,000. NIH3T3-HGL HSE-luciferase, MG132-induced, luminescence 8 h; active compounds read low. activity change, negative = inhibition, % at 7.5 µM (by protocol);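 active means more than half of replicate wells show activity change below -50%, luminescence cut by over half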;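 further: luciferase reports HSF-1 transcriptional activity via heat shock element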
STAT3 act: IL-6 driven STAT3 reporter potentiators, primary screen, U3A cells, luciferase, luminescence, MLSCN library | AID 871, 2007 | IL-6 STAT3-luciferase reporter; 100% = signal with IL-6 EC80 alone | hit rate 0.91% among 190,000 | activation (% of control), % at 5.6 µM;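 active means activation above the screen-wide mean of compound activation plus 3 SD, cut at about 130% in these data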
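System – human U3A cells carrying STAT3-luciferase construct · Probe or stimulus – Interleukin-6, 33 ng/mL · Schedule – compound 1 h, then IL-6 6 h at 37 °C · Signal – luminescence from STAT3-driven luciferase reporter · Evaluation – percent of IL-6-only median luminescence · Benchmarks – IL-6-only high control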
PolyA inhibitor: polyadenylation inhibitors in yeast reporter cells, primary screen, luminescence, S. cerevisiae; activity score, % at 12 µM; AID 1875, 2009; hit rate 0.02% among 300,000; S. cerevisiae SKY197-pL101 polyadenylation reporter, beta-gal luminescence; efflux-impaired pdr1/pdr3 knockout yeast; score 100 = 6 SD above DMSO;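 active means lowest replicate activity score at least 50, where 100 means six control SD above control mean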;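 further: yeast exposed to compound for 9 h at 30 °C; higher score means more reporter readthrough which indicates perturbed polyadenylation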
AHR act: AHR activators, primary screen, cell-based, luminescence, luciferase reporter, human; hit rate 2.5% among 320,000; AHR-responsive luciferase reporter cells; activation, % at 5 µM; AID 2796, 2010; Aryl hydrocarbon receptor (Homo sapiens), P35869; in the data active means activation above about 47%
Target sequence (P35869 whole entry, looked up): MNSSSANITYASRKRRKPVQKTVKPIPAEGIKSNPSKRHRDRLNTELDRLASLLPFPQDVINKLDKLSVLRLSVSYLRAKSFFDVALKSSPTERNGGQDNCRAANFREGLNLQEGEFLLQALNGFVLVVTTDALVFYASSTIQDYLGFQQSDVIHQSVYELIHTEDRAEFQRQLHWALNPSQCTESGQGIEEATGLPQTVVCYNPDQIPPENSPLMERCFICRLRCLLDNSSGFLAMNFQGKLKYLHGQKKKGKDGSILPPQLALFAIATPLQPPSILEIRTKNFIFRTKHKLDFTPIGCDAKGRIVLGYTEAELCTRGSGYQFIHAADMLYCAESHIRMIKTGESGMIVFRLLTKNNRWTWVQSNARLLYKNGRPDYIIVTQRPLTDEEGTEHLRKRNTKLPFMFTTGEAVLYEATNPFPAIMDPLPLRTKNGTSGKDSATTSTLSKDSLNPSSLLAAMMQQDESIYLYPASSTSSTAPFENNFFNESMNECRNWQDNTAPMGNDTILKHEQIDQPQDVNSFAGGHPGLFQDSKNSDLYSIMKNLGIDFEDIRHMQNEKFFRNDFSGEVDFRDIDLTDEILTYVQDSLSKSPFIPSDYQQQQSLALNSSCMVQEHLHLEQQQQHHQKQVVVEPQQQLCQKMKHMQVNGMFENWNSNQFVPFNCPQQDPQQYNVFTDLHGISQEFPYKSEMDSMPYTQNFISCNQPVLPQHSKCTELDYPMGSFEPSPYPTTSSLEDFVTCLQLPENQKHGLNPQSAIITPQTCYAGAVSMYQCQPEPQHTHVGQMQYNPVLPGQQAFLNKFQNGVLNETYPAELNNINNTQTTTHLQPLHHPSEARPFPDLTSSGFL
A number is an active result; i = inactive; nt = no result shown. Shown are actives, neighbours in structure and some others; about 3.6% of the full set was active somewhere.

SMILES	PERK inh	Hsp70 activator	HSF1 inh	STAT3 act	PolyA inhibitor	AHR act
CCCCSc1ncnc2[nH]ncc12	i	nt	i	nt	i	i
Clc1nnc(NN=C2CCCC2)c2ccccc12	i	i	i	i	i	51
COC(=O)CSc1nc(-c2ccccc2)nc2ccc(F)cc12	i	i	i	i	i	i
Cc1ccccc1-c1noc(-c2ccc(O)cc2)n1	i	i	i	i	i	59
NS(=O)(=O)c1ccc(NC(=O)c2cc(Cl)sc2Cl)cc1	nt	nt	i	nt	i	i
CC(C)N(C(=O)[C@H]1CC(CC(=O)NCCC2=CCCCC2)C(=O)N2CCc3c([nH]c4ccccc34)[C@]12C)C(C)C (some centres not stated)	nt	nt	nt	nt	nt	i
O=C(COC(=O)C1(c2ccccc2F)CCCC1)N1CCc2ccccc21	i	i	-61.4	i	i	i
Cc1c(/C=N/NC(=O)c2cc(=O)[nH]c(=O)[nH]2)c2ccccn2c1C(=O)c1ccccc1	i	i	i	i	i	i
CC(=O)c1ccccc1NC(=O)COC(=O)c1cc[n+]([O-])cc1	nt	nt	nt	nt	nt	i
CN1CCN(S(=O)(=O)c2cccc(C(=O)Nc3cc(Cl)ccc3N3CCOCC3)c2)CC1	nt	nt	i	nt	i	i
Cc1c(N=C2NN=C(c3c[nH]c4ccccc34)CS2)c(=O)n(-c2ccccc2)n1C	i	nt	i	nt	i	55.7
CCOc1ccccc1NC(=O)c1ccc2ccccc2c1	nt	nt	i	nt	i	66.7
C=CCN1C=C/C(=C\C=C(C#N)C#N)c2ccccc21	i	i	i	i	i	53
COc1ccc2[nH]cc(CCNC(=O)c3ccc4ccccc4n3)c2c1	nt	nt	i	nt	i	71.1
COc1ccc(-c2sc3ccc(N4CCOCC4)cc3c2C#Cc2ccsc2)cc1	nt	nt	nt	nt	nt	i
Cn1c(CNc2ccc(F)cc2)nc2ccccc21	nt	nt	i	nt	i	nt
CC(=O)Nc1cc2nn(-c3ccccc3)nc2cc1C	nt	nt	i	nt	i	55.4
COc1ccc(C2c3[nH]c4ccccc4c3CCN2Cc2ccoc2)c(F)c1 (configuration not stated)	i	i	i	i	i	47.3
COc1ccc(Cl)cc1NC(=O)CN(C)C(=O)c1cc2ccccc2cc1O	nt	nt	i	nt	i	i
CC1CN(C)C(C)CC1OC(=O)C(c1ccccc1)c1ccccc1 (configuration not stated)	nt	nt	i	nt	i	i
CCCc1nc(SCc2cccnc2)c2c(=O)n(C)c(=O)n(C)c2n1	i	i	i	i	i	51.9
Nc1ccc2nc(SCC(=O)c3ccccc3)sc2c1	nt	nt	i	nt	i	49
CCc1noc(C)c1C(=O)Nc1nnc(C(CC)CC)s1	nt	nt	nt	nt	nt	i
Oc1ccccc1/C=N/n1cnnc1	i	i	i	i	i	i
Cc1ccc(NC(=O)CSCC(=O)NNC(=O)c2nn(C)c(=O)c3ccccc23)cc1	nt	nt	nt	nt	nt	i
SMILES	PERK inh	Hsp70 activator	HSF1 inh	STAT3 act	PolyA inhibitor	AHR act
COC(=O)/C(=C/c1c[nH]c2ccccc12)[N+](=O)[O-]	i	i	i	134.3	i	i
CCCCCCSc1cc(-c2nc3cnccn3c2NCc2ccccc2)ccc1OC	nt	nt	i	nt	i	48.6
OCCCn1c(CCNc2nc(-c3ccc(F)cc3)cs2)nc2cc(C(F)(F)F)ccc21	nt	nt	i	nt	i	51
Cc1nn(-c2ccc(Cl)cc2)c(=O)c2ccccc12	i	i	i	133.6	i	53.9
COc1ccc(NC(=O)CN(C)S(=O)(=O)c2ccc3c(c2)CCC(=O)N3)c(OC)c1	i	i	-86	i	i	i
C/C(=N\Nc1cccc2cccnc12)c1ccccc1O	i	i	i	i	i	50.2
COc1ccc(-c2[nH]ncc2/C=N\NC(=O)c2ccc(Br)o2)cc1OC	nt	nt	i	nt	i	59.8
O=C(COc1ccc([N+](=O)[O-])cc1)Nc1ccc(CN2CCOCC2)cc1	i	i	i	i	i	i
